Each block holds one compound with its values, some of them ahead of it. Active and inactive are the calls of the source. The rule behind the calls is not given here.
Key:
[1] = biological target: T1, Putative amino acid permease/transporter (Trypanosoma cruzi, UniProt D5FGE8); test: Inhibition of Trypanosoma cruzi Y epimastigotes PAT assessed as reduction in [3H]-putrescine uptake after 10 mins by liquid scintillation counting method
T1 sequence (D5FGE8 whole entry): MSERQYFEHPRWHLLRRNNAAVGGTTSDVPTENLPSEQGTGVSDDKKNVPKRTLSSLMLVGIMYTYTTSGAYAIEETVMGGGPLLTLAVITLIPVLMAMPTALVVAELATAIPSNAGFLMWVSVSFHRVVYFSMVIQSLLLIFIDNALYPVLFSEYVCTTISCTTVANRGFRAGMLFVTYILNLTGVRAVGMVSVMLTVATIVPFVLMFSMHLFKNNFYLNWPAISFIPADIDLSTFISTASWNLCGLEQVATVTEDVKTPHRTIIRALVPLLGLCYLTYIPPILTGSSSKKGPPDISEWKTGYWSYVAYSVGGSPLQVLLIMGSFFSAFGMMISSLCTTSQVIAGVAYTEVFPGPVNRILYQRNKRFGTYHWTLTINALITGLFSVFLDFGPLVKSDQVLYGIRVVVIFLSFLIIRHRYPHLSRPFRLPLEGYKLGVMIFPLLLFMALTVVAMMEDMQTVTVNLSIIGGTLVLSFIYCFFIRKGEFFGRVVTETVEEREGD
In short: (§1)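 Y-strain epimastigotes from BHT culture were washed twice in PBS. 10^7 cells in PBS-2% glucose were given [3H]-putrescine (5 µM) or [3H]-spermidine (15 µM), 0.4 µCi, with inhibitor at 0–30 µM, later narrowed. Incubation was 10 min at 28 °C or 37 °C, stopped with ice-cold buffer and washed; pellets went to scintillation counting. Nonspecific uptake was taken with a 100-fold molar excess of substrate. IC50 was fit by nonlinear regression.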

[2] = biological target: T1, Putative amino acid permease/transporter; test: Inhibition of Trypanosoma cruzi Y epimastigotes PAT assessed as reduction in [3H]--spermidine uptake after 10 mins by liquid scintillation counting method; in short: as §1
[3] = biological target: T2, Putative amino acid permease/transporter (Trypanosoma cruzi) (UniProt D5FGE8); test: Inhibition of Trypanosoma cruzi Y epimastigotes PAT assessed as reduction in [3H]-putrescine uptake up to 30 uM after 10 mins by liquid scintillation counting method; in short: as §1
T2 sequence (whole entry): T1 sequence (D5FGE8 whole entry)

[4] = biological target: T2, Putative amino acid permease/transporter (Trypanosoma cruzi); test: Inhibition of Trypanosoma cruzi Y epimastigotes PAT assessed as reduction in [3H]--spermidine uptake up to 30 uM after 10 mins by liquid scintillation counting method; in short: as §1
[5] = test system: Leishmania amazonensis; test: Antiparasitic activity against Leishmania amazonensis MHOM/Br/75/Josefa promastigotes by light microscopic method; format: functional, organism-based
[6] = test system: Trypanosoma cruzi; test: Trypanopcidal activity against Trypanosoma cruzi Y epimastigotes after 48 hrs by Neubauer chamber or MTS dye based assay; format: functional, organism-based
In short: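 Y-strain epimastigotes, 10^7 cells/well in BHT (pH 7, 10% FCS, hemin), were exposed to 0–100 µM compound at 28 °C for 48 h. Growth was counted in a Neubauer chamber or by MTS. IC50 is 50% viability relative to untreated control, by nonlinear regression; at least triplicate, three independent assays.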

[7] = test system: Trypanosoma cruzi; test: Trypanopcidal activity against Trypanosoma cruzi Y trypamastigotes after 24 hrs by Neubauer chamber or MTS dye based assay; format: functional, organism-based
In short: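 Culture-derived trypomastigotes, 10^6 cells/mL, were held at 37 °C for 24 h with compound at 0–2.5 µM. Motility was checked microscopically, and viability was counted by Neubauer chamber or MTS against untreated controls. IC50 was from logistic nonlinear regression.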

[8] = test system: Trypanosoma cruzi; test: Ratio of IC50 for Trypanosoma cruzi Y epimastigotes to IC50 for Trypanosoma cruzi Y trypamastigotes; format: functional
[9] = test system: Trypanosoma cruzi; test: Trypanopcidal activity against Trypanosoma cruzi Y trypamastigotes infected in African green monkey Vero cells treated for 5 days by Neubauer chamber or MTS dye based assay; format: functional, organism-based; details: 120 h
In short: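 VERO cells infected with trypomastigotes were exposed to compound at 0–2.5 µM for five days. Trypomastigote burst was scored after six days of infection. IC50 was obtained by nonlinear regression of dose-response.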

[10] = test system: Vero; test: Cytotoxicity against African green monkey Vero cells assessed as reduction in cell viability after 24 hrs by crystal violet staining based assay; details: Chlorocebus sabaeus
In short: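 VERO cells (MEM, 10% heat-inactivated FCS, 37 °C, 5% CO2) were seeded at 10^4 cells/well and treated 24 h with compound at 0–50 µM; PBS served as negative control. Cells were fixed 15 min, stained with 0.5% crystal violet, and absorbance read at 570 nm. IC50 was from nonlinear regression.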

[11] = Selectivity index, ratio of IC50 for cytotoxicity against African green monkey Vero cells to IC50 for trypanopcidal activity against Trypanosoma cruzi Y trypamastigotes; format: toxicity, cell-based; details: read-out: Ratio IC50
[12] = test system: HL-60; test: Cytotoxicity against human HL60 cells; format: cell-based
[13] = biological target: T1, Putative amino acid permease/transporter; test: Inhibition of Trypanosoma cruzi Y trypamastigotes PAT assessed as reduction in [3H]-putrescine uptake after 10 mins by liquid scintillation counting method
In short: (§2)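 Trypomastigotes came from infected VERO cells. 10^7 washed parasites in PBS-2% glucose were given [3H]-putrescine or [3H]-spermidine (0.4 µCi) plus inhibitor for 10 min at 28 °C or 37 °C. The reaction was stopped with ice-cold PBS-glucose, washed and scintillation counted. Background was taken with a 100-fold molar substrate excess. IC50 came from logistic dose-response fit.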

[14] = biological target: T1, Putative amino acid permease/transporter; test: Inhibition of Trypanosoma cruzi Y trypamastigotes PAT assessed as reduction in [3H]--spermidine uptake after 10 mins by liquid scintillation counting method; in short: as §2
[15] = test system: Trypanosoma cruzi; test: Potentiation of benznidazole-induced trypanopcidal activity against Trypanosoma cruzi Y epimastigotes at 20 uM after 24 hrs by Neubauer chamber or MTS dye based assay; format: functional
In short: (§3)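 Epimastigotes were treated with 30 µM benznidazole alone or with 20 µM polyamine conjugate, for up to 96 h at 28 °C. Parasites were counted (Neubauer or MTS) at 24, 48, 72 and 96 h. Potentiation is the fold change in benznidazole potency with versus without the conjugate.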

[16] = test system: Trypanosoma cruzi; test: Potentiation of benznidazole-induced trypanopcidal activity against Trypanosoma cruzi Y epimastigotes at 20 uM after 48 hrs by Neubauer chamber or MTS dye based assay; format: functional; in short: as §3
[17] = test system: Trypanosoma cruzi; test: Potentiation of benznidazole-induced trypanopcidal activity against Trypanosoma cruzi Y epimastigotes at 20 uM after 72 hrs by Neubauer chamber or MTS dye based assay; format: functional; in short: as §3
[18] = test system: Trypanosoma cruzi; test: Potentiation of benznidazole-induced trypanopcidal activity against Trypanosoma cruzi Y epimastigotes at 20 uM after 96 hrs by Neubauer chamber or MTS dye based assay; format: functional; in short: as §3

- IC50 [1]: 3.98 µM
- IC50 [2]: 13.3 µM
- inhibition [3]: Active
- inhibition [4]: Active
Structure (SMILES): NCCCCNCCCCNCc1c2ccccc2cc2ccccc12

- IC50 [1]: 2.43 µM
- inhibition [3]: Active
Structure (SMILES): CCCCCCCCCCCCCCCC(=O)NCCCCC(N)C(=O)NCCCNCCCCNCCCN (centres undefined)

- IC50 [5]: 144 µM
Structure (SMILES): NCCC(=O)CN

- IC50 [1]: 5.02 µM
- IC50 [2]: 8.78 µM
- inhibition [3]: Active
- inhibition [4]: Active
- IC50 [13]: 4.94 µM
- IC50 [14]: 4.86 µM
Structure (SMILES): Cl.Cl.NCCCCNCc1c2ccccc2cc2ccccc12
- IC50 [6]: 17 µM
- IC50 [7]: 460 nM
- Ratio IC50 [8]: 37
- IC50 [9]: 520 nM
- IC50 [10]: 5.86 µM
- selectivity ratio [11]: 12.7
- IC50 [12]: 20 µM
- fold change (FC) [15]: 1.5
- fold change (FC) [16]: 1.9
- fold change (FC) [17]: 6.2
- fold change (FC) [18]: 11.2

Source: ChEMBL document CHEMBL4145527, “Targeting polyamine transport in Trypanosoma cruzi” (Eur J Med Chem, 2018)
